Assay results reported in ChEMBL document CHEMBL5724801, “EUbOPEN Chemogenomics Library - Multiplex” (2024).
Values joined by “and” are separate entries in the source; they are usually repeats but may differ in a detail not shown here. Equal entries are not always repeated.

Tested on: U2OS
Assay: Multiplex assay against U2OS
Assay type: toxicity, cell-based
Settings: human
Method in brief: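 Live cells were stained at seeding with Hoechst33342, BioTracker Green Microtubule Cytoskeleton Dye, MitoTracker Red and Annexin V Alexa Fluor 680. Following compound addition, they were imaged on a CQ1 microscope at 37°C and 5% CO2 and gated by CellPathfinder machine learning into Hoechst high-intensity objects or normal cells, with normal cells split into healthy, pyknosed or fragmented nuclei and pyknosed cells into mitotic or apoptotic. Tubulin, mitochondrial-mass and membrane-permeability phenotypes are per cents of healthy-nucleus cells.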

[1] = 12 h, 1 µM, compound concentration 1 uM
[2] = 12 h, 10 µM, compound concentration 10 uM
[3] = 24 h, 1 µM, compound concentration 1 uM
[4] = 24 h, 10 µM, compound concentration 10 uM
[5] = 48 h, 1 µM, compound concentration 1 uM
[6] = 48 h, 10 µM, compound concentration 10 uM

## Cc1sc2c(c1C)C(c1ccc(Cl)cc1)=N[C@H](CC(=O)OC(C)(C)C)c1nnc(C)n1-2
[1]
  Population Apoptotic (%): 81% and 71%
  Population Fragmented Nuclei (%): 28% and 16%
  Population Healthy Nuclei (%): 63% and 77%
  Population Hoechst High Intensity Objects (%): 2% and 4%
  Population Membrane Permeable-Phenotype (%): 7%
  Population Mitochondria Different-Phenotype (%): 4% and 2%
  Population Mitotic Cells (%): 18% and 28%
  Population Normal (%): 97% and 95%
  Population Pyknosed Nuclei (%): 8% and 6%
  Population Tubulin-Different-Phenotype (%): 4%
  Total Cell Count: 256 and 120
[2]
  Population Apoptotic (%): 51% and 90%
  Population Fragmented Nuclei (%): 32% and 22%
  Population Healthy Nuclei (%): 56% and 68%
  Population Hoechst High Intensity Objects (%): 2% and 0%
  Population Mitochondria Different-Phenotype (%): 35% and 24%
  Population Normal (%): 97% and 100%
  Population Pyknosed Nuclei (%): 11% and 8%
  Total Cell Count: 240 and 118
[3]
  Population Apoptotic (%): 77% and 75%
  Population Fragmented Nuclei (%): 22% and 20%
  Population Healthy Nuclei (%): 69% and 70%
  Population Hoechst High Intensity Objects (%): 0% and 3%
  Population Membrane Permeable-Phenotype (%): 5%
  Population Mitochondria Different-Phenotype (%): 1% and 2%
  Population Mitotic Cells (%): 22% and 25%
  Population Normal (%): 99% and 96%
  Population Pyknosed Nuclei (%): 7% and 8%
  Population Tubulin-Different-Phenotype (%): 1% and 2%
  Total Cell Count: 280 and 149
[4]
  Population Apoptotic (%): 83% and 76%
  Population Fragmented Nuclei (%): 29% and 24%
  Population Healthy Nuclei (%): 57% and 65%
  Population Hoechst High Intensity Objects (%): 2% and 0%
  Population Membrane Permeable-Phenotype (%): 17% and 7%
  Population Mitochondria Different-Phenotype (%): 17% and 25%
  Population Mitotic Cells (%): 16% and 23%
  Population Normal (%): 97% and 99%
  Population Pyknosed Nuclei (%): 13% and 10%
  Population Tubulin-Different-Phenotype (%): 8% and 3%
  Total Cell Count: 280 and 130
[5]
  Population Apoptotic (%): 77% and 96%
  Population Fragmented Nuclei (%): 20% and 21%
  Population Healthy Nuclei (%): 72% and 64%
  Population Hoechst High Intensity Objects (%): 1% and 3%
  Population Membrane Permeable-Phenotype (%): 5% and 7%
  Population Mitochondria Different-Phenotype (%): 2% and 7%
  Population Normal (%): 98% and 96%
  Population Pyknosed Nuclei (%): 6% and 14%
  Population Tubulin-Different-Phenotype (%): 2% and 5%
  Total Cell Count: 415 and 228
[6]
  Population Apoptotic (%): 86% and 89%
  Population Fragmented Nuclei (%): 23% and 20%
  Population Healthy Nuclei (%): 57% and 68%
  Population Hoechst High Intensity Objects (%): 2% and 1%
  Population Membrane Permeable-Phenotype (%): 11%
  Population Mitochondria Different-Phenotype (%): 7% and 8%
  Population Mitotic Cells (%): 13% and 10%
  Population Normal (%): 97% and 98%
  Population Pyknosed Nuclei (%): 18% and 11%
  Population Tubulin-Different-Phenotype (%): 5% and 3%
  Total Cell Count: 342 and 174

## CC(C)(O)C(=O)N1CCN(c2ccc(C(F)(F)F)c(C3=C(c4c[nH]c5ccccc45)C(=O)NC3=O)c2)CC1
[1]
  Population Apoptotic (%): 88% and 92%
  Population Fragmented Nuclei (%): 29% and 14%
  Population Healthy Nuclei (%): 63% and 75%
  Population Hoechst High Intensity Objects (%): 3% and 1%
  Population Membrane Permeable-Phenotype (%): 5% and 4%
  Population Mitochondria Different-Phenotype (%): 2% and 4%
  Population Mitotic Cells (%): 11% and 7%
  Population Normal (%): 96% and 98%
  Population Pyknosed Nuclei (%): 7% and 9%
  Population Tubulin-Different-Phenotype (%): 3%
  Total Cell Count: 238 and 134
[2]
  Population Apoptotic (%): 76% and 50%
  Population Healthy Nuclei (%): 46% and 77%
  Population Hoechst High Intensity Objects (%): 6% and 1%
  Population Membrane Permeable-Phenotype (%): 39% and 14%
  Population Mitochondria Different-Phenotype (%): 23% and 14%
  Population Mitotic Cells (%): 24% and 50%
  Population Normal (%): 93% and 98%
  Population Pyknosed Nuclei (%): 16%
  Population Tubulin-Different-Phenotype (%): 30% and 15%
  Total Cell Count: 166 and 148
[3]
  Population Apoptotic (%): 89% and 82%
  Population Fragmented Nuclei (%): 27% and 22%
  Population Healthy Nuclei (%): 61% and 67%
  Population Hoechst High Intensity Objects (%): 3% and 0%
  Population Membrane Permeable-Phenotype (%): 7% and 4%
  Population Mitochondria Different-Phenotype (%): 3% and 2%
  Population Mitotic Cells (%): 10% and 17%
  Population Normal (%): 96% and 100%
  Population Pyknosed Nuclei (%): 11% and 9%
  Population Tubulin-Different-Phenotype (%): 5% and 2%
  Total Cell Count: 263 and 172
[4]
  Population Apoptotic (%): 87% and 70%
  Population Fragmented Nuclei (%): 48% and 16%
  Population Healthy Nuclei (%): 27% and 53%
  Population Hoechst High Intensity Objects (%): 6% and 2%
  Population Membrane Permeable-Phenotype (%): 11% and 15%
  Population Mitochondria Different-Phenotype (%): 34% and 24%
  Population Mitotic Cells (%): 12% and 29%
  Population Normal (%): 93% and 97%
  Population Pyknosed Nuclei (%): 24% and 29%
  Population Tubulin-Different-Phenotype (%): 15% and 11%
  Total Cell Count: 172 and 152
[5]
  Population Apoptotic (%): 95% and 85%
  Population Fragmented Nuclei (%): 21% and 17%
  Population Healthy Nuclei (%): 65% and 73%
  Population Hoechst High Intensity Objects (%): 3% and 1%
  Population Membrane Permeable-Phenotype (%): 6% and 7%
  Population Mitochondria Different-Phenotype (%): 4% and 3%
  Population Mitotic Cells (%): 4% and 14%
  Population Normal (%): 96% and 98%
  Population Pyknosed Nuclei (%): 12% and 9%
  Population Tubulin-Different-Phenotype (%): 5% and 2%
  Total Cell Count: 377 and 233
[6]
  Population Apoptotic (%): 95% and 96%
  Population Fragmented Nuclei (%): 57% and 31%
  Population Healthy Nuclei (%): 11% and 27%
  Population Hoechst High Intensity Objects (%): 14% and 7%
  Population Membrane Permeable-Phenotype (%): 27% and 17%
  Population Mitochondria Different-Phenotype (%): 16% and 14%
  Population Mitotic Cells (%): 4% and 3%
  Population Normal (%): 85% and 92%
  Population Pyknosed Nuclei (%): 30% and 41%
  Population Tubulin-Different-Phenotype (%): 11% and 17%
  Total Cell Count: 177 and 163

## O=C(Nc1cc(C(F)(F)F)cc(C(F)(F)F)c1)c1cc(Cl)ccc1O [IMD-0354]
[1]
  Population Apoptotic (%): 56.25% and 45.83%
  Population Fragmented Nuclei (%): 0.73% and 2.45%
  Population Healthy Nuclei (%): 91.46% and 82.82%
  Population Hoechst High Intensity Objects (%): 0.24% and 0.61%
  Population Membrane Permeable-Phenotype (%): 0.27% and 2.22%
  Population Mitochondria Different-Phenotype (%): 0% and 7.41%
  Population Mitotic Cells (%): 43.75% and 54.17%
  Population Normal (%): 99.76% and 99.39%
  Population Pyknosed Nuclei (%): 7.8% and 14.72%
  Population Tubulin-Different-Phenotype (%): 0.27% and 0.74%
  Total Cell Count: 411 and 164
[2]
  Population Apoptotic (%): 45.45% and 65%
  Population Fragmented Nuclei (%): 2.48% and 9.2%
  Population Healthy Nuclei (%): 87.61% and 79.31%
  Population Hoechst High Intensity Objects (%): 0%
  Population Membrane Permeable-Phenotype (%): 0% and 0.72%
  Population Mitochondria Different-Phenotype (%): 0% and 2.9%
  Population Mitotic Cells (%): 54.55% and 35%
  Population Normal (%): 100%
  Population Pyknosed Nuclei (%): 9.91% and 11.49%
  Population Tubulin-Different-Phenotype (%): 0.26% and 0%
  Total Cell Count: 444 and 174
[3]
  Population Apoptotic (%): 40.91% and 57.69%
  Population Fragmented Nuclei (%): 1.32% and 3.81%
  Population Healthy Nuclei (%): 90.38% and 83.81%
  Population Hoechst High Intensity Objects (%): 0%
  Population Membrane Permeable-Phenotype (%): 0.21% and 1.7%
  Population Mitochondria Different-Phenotype (%): 0% and 8.52%
  Population Mitotic Cells (%): 59.09% and 42.31%
  Population Normal (%): 100%
  Population Pyknosed Nuclei (%): 8.3% and 12.38%
  Population Tubulin-Different-Phenotype (%): 0.42% and 0.57%
  Total Cell Count: 530 and 210
[4]
  Population Apoptotic (%): 60.24% and 73.33%
  Population Fragmented Nuclei (%): 1.8% and 8.77%
  Population Healthy Nuclei (%): 79.5% and 73.68%
  Population Hoechst High Intensity Objects (%): 0%
  Population Membrane Permeable-Phenotype (%): 2.55% and 1.59%
  Population Mitochondria Different-Phenotype (%): 0% and 0.79%
  Population Mitotic Cells (%): 39.76% and 26.67%
  Population Normal (%): 100%
  Population Pyknosed Nuclei (%): 18.69% and 17.54%
  Population Tubulin-Different-Phenotype (%): 3.4% and 0%
  Total Cell Count: 444 and 171
[5]
  Population Apoptotic (%): 46.15% and 44.44%
  Population Fragmented Nuclei (%): 2.37% and 2.99%
  Population Healthy Nuclei (%): 91.15% and 83.53%
  Population Hoechst High Intensity Objects (%): 0%
  Population Membrane Permeable-Phenotype (%): 0.68% and 0.36%
  Population Mitochondria Different-Phenotype (%): 0.14% and 3.58%
  Population Mitotic Cells (%): 53.85% and 55.56%
  Population Normal (%): 100%
  Population Pyknosed Nuclei (%): 6.48% and 13.47%
  Population Tubulin-Different-Phenotype (%): 1.23% and 0.36%
  Total Cell Count: 802 and 334
[6]
  Population Apoptotic (%): 62.57% and 80.82%
  Population Healthy Nuclei (%): 51.4% and 35.44%
  Population Hoechst High Intensity Objects (%): 0% and 0.63%
  Population Membrane Permeable-Phenotype (%): 13.86% and 7.14%
  Population Mitochondria Different-Phenotype (%): 1.49% and 1.79%
  Population Mitotic Cells (%): 37.43% and 19.18%
  Population Normal (%): 100% and 99.37%
  Population Pyknosed Nuclei (%): 45.55% and 46.2%
  Population Tubulin-Different-Phenotype (%): 11.39% and 8.93%
  Total Cell Count: 393 and 159
